# Bioassay records: PubChem, Broad Institute
# In the library only some 2.2% were active in any assay of this set; here they are far more common.
# FN deposit inh: fibronectin deposition inhibition; AH1F fibroblasts, Alexa488-fibronectin deposition fluorescence, overnight; inhibition, % at 12.6 µM; hit rate 0.086% among 350,000; AID 743247;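 active means mean inhibition across replicates of 30% or more, regardless of how many single replicates reach that level; inconclusive means mean under 30% yet at least half of replicates reach 30%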
#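 Assay system: AH1F fibroblasts assembling fluorescent fibronectin matrix; Amount: 10000 AH1F cells per well; Buffer or medium: DMEM, 2% serum; Probe or stimulus: Alexa488-fibronectin, 24 nM final in well; Doses: single compound dose, delivered by pin transfer; Incubation: 1 h adhesion, overnight exposure; Measured by: fluorescence 485/525 nm; Read-out: fibronectin deposition inhibition.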
# ERp5 inh: blocks human ERp5 reductase activity on insulin; AID 651711; inhibition, % at 9.99 µM; hit rate 0.05% among 350,000; ERp5 insulin aggregation, absorbance 650 nm, 90 min; Q15084;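 active means mean replicate inhibition above about 25%, with every replicate also reaching it, limit read from the data, passing the limit was not always enough; inconclusive means only one of those two criteria met; inactive means neither criterion met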
# PvdQ inh: P. aeruginosa PvdQ acylase inhibition | purified PvdQ acylase, fluorescence plate reader | inhibition, % at 10 µM | hit rate 0.063% among 340,000 | AID 488965; in the data active means inhibition above about 30%, passing the limit was not always enough; inconclusive means no clear call, values can overlap the other calls
# rRNA inh HTS: inhibits bacterial ribosomal RNA function over humanized ribosomes. E. coli WT GFP vs humanized-ribosome RFP mutants, fluorescence, 24 h; active compounds read low; DMSO median 0, no signal -100. GFP signal change (wild-type ribosome), % (concentration not given with the values). hit rate 1.6% among 350,000. AID 720706;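 active means significant combined selectivity score with lowered wild-type GFP, culture density cut under 30%, mutant RFP and density less affected; inactive means any of these conditions unmet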
# PDI inh: inhibitors of human protein disulfide isomerase; P07237; PDI insulin aggregation turbidity, A650, 90 min; inhibition, % at 10 µM; hit rate 0.052% among 350,000; AID 588391;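 active means mean inhibition across replicates of 30% or more, whatever share of single replicates reach that level; inconclusive means mean inhibition below 30% while every single replicate reaches 30%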
# Target sequence (P07237 whole entry, looked up): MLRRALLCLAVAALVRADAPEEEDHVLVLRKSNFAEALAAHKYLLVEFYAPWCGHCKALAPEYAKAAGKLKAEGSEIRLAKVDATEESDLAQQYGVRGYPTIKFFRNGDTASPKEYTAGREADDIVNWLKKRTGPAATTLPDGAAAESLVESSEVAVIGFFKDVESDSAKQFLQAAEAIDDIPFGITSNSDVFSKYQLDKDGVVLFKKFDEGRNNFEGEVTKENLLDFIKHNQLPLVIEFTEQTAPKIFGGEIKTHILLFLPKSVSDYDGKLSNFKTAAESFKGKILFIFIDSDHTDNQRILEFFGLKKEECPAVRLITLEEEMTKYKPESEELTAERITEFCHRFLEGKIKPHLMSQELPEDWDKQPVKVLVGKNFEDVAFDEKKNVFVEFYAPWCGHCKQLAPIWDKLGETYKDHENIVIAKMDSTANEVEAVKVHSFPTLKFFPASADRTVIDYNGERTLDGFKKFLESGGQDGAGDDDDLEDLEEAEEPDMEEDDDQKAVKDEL
# HIV Env fusion: HIV envelope-mediated fusion inhibition; HeLa-JRFL Env/CEM21 cell fusion, luciferase; hit rate 1.1% among 360,000; inhibition, % at 12.3 µM;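 active means mean replicate inhibition score of at least 50 and every replicate individually at or above 50; inconclusive means only one of the two criteria met; inactive means mean below 50 and not all replicates reaching 50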
# Numbers stand for hits; n = inactive; u = inconclusive; x = no result given; [ ] = dose if it differs, or a comment.
SMILES,FN deposit inh,ERp5 inh,PvdQ inh,rRNA inh HTS,PDI inh,HIV Env fusion
O=C1C=C(c2cc(F)ccc2F)C[C@@H](c2ccc(F)cc2)C1,n,n,64.2,n,n,n
COc1ccc2c3c(n(C)c2c1)[C@@H](CO)N(C(=O)Nc1ccc(F)cc1)CC31CCN(CC2CCOCC2)CC1,x,x,x,n,x,x
C[C@@H]1CN(C)C(=O)Cc2ccccc2O[C@H]1CN(C)C,n,x,x,n,x,x
COc1cccc(S(=O)(=O)N(C)C[C@H]2Oc3cc(C4=CCCC4)ccc3S(=O)(=O)N([C@@H](C)CO)C[C@H]2C)c1,n,n,x,n,x,110[16.7 µM]
CC(=O)N1c2c(cc(Br)cc2S(=O)(=O)N2CCOCC2)CC1C (configuration not stated),n,x,n,x,n,n
COCCNC(=O)c1cc2c(-c3ccc(Cl)cc3)nn(C)c2s1,n,n,n,-26.9,n,n
Cc1cccc2c(=O)cc(C)n(CC(N)=O)c12,n,n,n,-28.3,n,n
COc1ccc(C#Cc2ccc([C@@H]3[C@H]4CN(C(=O)Nc5cccc(F)c5)CCCCN4[C@H]3CO)cc2)cc1,x,n,x,n,x,x
CC(C)OC(=O)N(C)C[C@H]1OCc2ccccc2-c2ccccc2C(=O)N([C@@H](C)CO)C[C@H]1C,n,x,x,n,x,x
O=C(CCN1CCCCC1)NCC[C@H]1CC[C@H](NC(=O)C2CCCCC2)[C@H](CO)O1,n,x,x,n,x,x
COc1ccc(NC(=O)N2C[C@H]3[C@@H](c4ccccc42)[C@@H](CO)N3C(=O)C2CCCCC2)cc1,n,n,x,n,x,x
C[C@@H]1CCCCO[C@@H](CN(C)C(=O)c2ccccc2)[C@@H](C)CN([C@@H](C)CO)C(=O)c2cc(NC(=O)Nc3ccc(C(F)(F)F)cc3)ccc2O1,x,n,x,n,x,n
C[C@H](CO)N1C[C@H](C)[C@H](CN(C)Cc2ccc3c(c2)OCO3)OCCCC[C@H](C)Oc2ccc(NC(=O)Nc3ccc(C(F)(F)F)cc3)cc2C1=O,n,n,x,n,x,61[16.7 µM]
CCCO/N=C1/C(=O)N(c2ccccc2)c2ccccc21,n,n,n,-37.9,n,n
COc1ccccc1-c1ccc(C2[C@H]3CNC[C@@H]2N3S(=O)(=O)c2ccc(C)cc2)cc1 (some centres not stated),n,n,x,n,x,x
CN(C)C(=O)C[C@H]1CC[C@H](NC(=O)Nc2cccc(F)c2)[C@@H](CO)O1,n,n,x,n,x,n
COc1ccccc1/C=C/C(=O)NC(=S)N(C)C1CCCCC1,x,n,n,-24,n,x
CC(=O)N(C)C[C@@H]1Oc2cc(C#Cc3cccnc3)ccc2S(=O)(=O)N([C@H](C)CO)C[C@@H]1C,n,n,x,n,x,n
O=C(O)c1[nH]c2ccc(Br)cc2c1CCN1C(=O)c2cccc([N+](=O)[O-])c2C1=O,n,n,n,-28,n,n
C=CCNC(=O)c1ccccc1NC(=O)c1ccc(Cl)c(S(=O)(=O)Nc2ccccc2)c1,x,n,n,-36.4,n,n
C[C@@H]1CCCCO[C@@H](CN(C)C(=O)Nc2ccccc2)[C@H](C)CN([C@H](C)CO)C(=O)c2cc(NC(=O)c3ccncc3)ccc2O1,n,n,x,n,x,n
CS(=O)(=O)c1ncc(Cl)c(C(=O)Nc2ccc3ccccc3c2)n1,n,n,n,n,n,n
COc1ccc(/C=C/c2cccc[n+]2C)c(O)c1,n,n,n,n,n,n
CCCOc1ccc(Cn2cnc3ccccc32)cc1,n,n,n,n,n,60.1
O=C1Nc2ccccc2/C1=C/c1ccccc1F,n,n,n,-29.2,n,n
SMILES,FN deposit inh,ERp5 inh,PvdQ inh,rRNA inh HTS,PDI inh,HIV Env fusion
Cc1ccc(C)c(NS(=O)(=O)c2cc(C(=O)Nc3ccccc3-c3ccccc3)ccc2C)c1,n,x,n,x,n,71.4
COc1ccc(C(CCNCc2ccc(N(C)C)cc2)C(C)C)cc1 (configuration not stated),n,n,n,x,n,64.9
Cc1cc(OCCn2cc(/C(N)=N/O)c3ccccc32)ccc1Cl,x,n,n,-40.0,n,x
COC(=O)Cc1ccc(NC(=O)c2ccc(C(C)(C)C)cc2)cc1,x,x,n,x,n,59
COc1ccc(C(O)c2nc3ccccc3n2C)cc1OC (configuration not stated),n,x,n,x,n,74
COc1ccc(-n2c(CNc3ccc(C)cc3)nnc2SCc2ccccc2)cc1,n,x,n,x,n,n
O=c1c2ccccc2sn1-c1nccs1,37.9,n,n,n,n,n
CC(C)(C)C1CCC(=NOC(=O)c2ccc(F)cc2)CC1 (configuration not stated),n,n,n,-41.4,n,n
O=C(CN1C2CCCC1CC(NC(=O)c1ccccc1)C2)Nc1ccccc1C(F)(F)F (configuration not stated),n,n,n,-41.0,n,n
CC(C)Cn1c(N)c(C(=O)COC(=O)c2cccc(Cl)c2)c(=O)n(C)c1=O,x,n,n,-28,n,n
COc1ccc(S(=O)(=O)Nc2ccc3c(c2)OCO3)cc1OC,n,n,n,n,n,n
O=C(CSc1nc2ccccc2[nH]1)Nc1cccc(S(=O)(=O)N2CCOCC2)c1,n,n,n,-36,n,n
CCOc1ccc(CN(C)CC(=O)Nc2cccc3ccccc23)cc1OC,n,n,n,-24,n,n
Cn1nccc1NC(=O)Nc1ccc(Cl)cc1,n,n,n,-35.2,n,n
Cc1noc(C)c1S(=O)(=O)N(C)C[C@H]1OCCCC[C@H](C)Oc2ccc(NC(=O)Nc3ccc(C(F)(F)F)cc3)cc2C(=O)N([C@@H](C)CO)C[C@@H]1C,x,n,x,n,x,66.4[16.7 µM]
O=C(c1ccccc1)N1CC[C@@H]2[C@H](CO)Nc3ccc(C#Cc4cccc(F)c4)cc3[C@@H]21,n,x,x,n,x,x
CCC(=O)N1[C@H](CO)[C@H]2c3ccccc3N(C(=O)c3ccc4c(c3)OCO4)C[C@H]21,x,n,x,n,x,x
Cc1ccc(-c2nc(CSCC(=O)N3CCCC3)c(C)o2)cc1,n,x,n,x,n,n
COC(=O)[C@@]1(C)[C@H]2C(=O)N(Cc3ccccc3)C(=O)[C@H]2[C@H]2CN=C(SCc3ccccc3)N21,n,n,n,n,n,77
O=C(O)C[C@H]1C=C[C@H](NC(=O)Nc2ccccc2)[C@@H](CO)O1,n,n,x,n,x,n
Cc1c(O)ccc(/C(Cc2ccc3ccccc3n2)=N\N)c1O,n,n,n,-25.3,n,n
Cc1ccc(C(=O)Nc2ccccc2C(=O)O)cc1S(=O)(=O)Nc1ccc(Br)cc1,n,n,n,-35.9,n,n
